The values that follow come from paper PMC4547606 (Bioorganic & medicinal chemistry, 2015).

The subject of test [1] is rats. The settings on record: cited from earlier work.
Test [2] deals with T1, human CB1 receptor (Homo sapiens, UniProt P21554). Kind of test: CB1 calcium mobilization assay, modulation experiments. The following applies: Figure 2. In kind it is cell-based. An outline of the steps: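 CHO-RD-HGA16 cells stably expressing human CB1, plated the day before and kept overnight at 37°C, 5% CO2. Loaded with Calcium 5 dye for 45 min at 37°C in HBSS, 20 mM HEPES, 2.5 mM probenecid, pH 7.4. Pre-treated 15 min at 37°C with one test compound concentration, then serial CP55,940 dilutions added at 10 s. Fluorescence read every 1 s for 90 s.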

Test [3] concerns over forty GPCRs. The following applies: including GPCRs commonly involved in drug addictions; cited from earlier work.
Test [4] deals with human CB2 receptor (Homo sapiens, UniProt P34972). Put plainly: CB2 calcium mobilization assay, antagonist screen at 10 μM. In kind it is cell-based. The settings on record: read-out: CB2 % Inhibition of CP55,940, compound at 10 μM; percent inhibition of CP55,940 EC80 (100 nM); mean ± SEM, at least two independent experiments in duplicate. (Calcium assays in cells follow changes in intracellular calcium, usually with a dye or a luminescent sensor.)

Test [5] relates to rats. The following applies: cited from earlier work. This is another data set of the same source.
Test [6] has as its system mice. The settings on record: cited from earlier work.
For test [7], the target named is T1, human CB1 receptor. Kind of test: CB1 calcium mobilization assay, antagonist. It is filed as cell-based. The following applies: ratio of CB1 IC50 values. An outline of the steps: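 CHO-RD-HGA16 cells stably expressing human CB1 were plated overnight (37°C, 5% CO2), then Calcium 5 dye-loaded for 45 min at 37°C in HBSS/20 mM HEPES/2.5 mM probenecid, pH 7.4. Test compound dilutions were pre-incubated 15 min at 37°C. CP55,940 at EC80 was added at 10 s, and fluorescence was read every 1 s for 90 s. IC50 came from three-parameter logistic fits; at least three independent experiments in duplicate.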

Where “and” joins values, the source holds several entries; their conditions need not be identical. Equal values may be shown once.

Sequence of human CB2 receptor (P34972 whole entry): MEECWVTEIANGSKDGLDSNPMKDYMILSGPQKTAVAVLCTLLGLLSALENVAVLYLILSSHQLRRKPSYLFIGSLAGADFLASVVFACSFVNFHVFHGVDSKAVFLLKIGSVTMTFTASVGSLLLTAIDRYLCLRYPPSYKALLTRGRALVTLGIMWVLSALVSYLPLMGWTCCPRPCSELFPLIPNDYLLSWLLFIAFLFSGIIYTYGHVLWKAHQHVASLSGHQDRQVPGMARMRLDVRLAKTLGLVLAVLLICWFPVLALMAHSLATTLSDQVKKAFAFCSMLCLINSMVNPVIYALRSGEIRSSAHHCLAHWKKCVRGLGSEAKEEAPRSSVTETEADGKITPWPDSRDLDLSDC
T1 sequence (P21554 whole entry): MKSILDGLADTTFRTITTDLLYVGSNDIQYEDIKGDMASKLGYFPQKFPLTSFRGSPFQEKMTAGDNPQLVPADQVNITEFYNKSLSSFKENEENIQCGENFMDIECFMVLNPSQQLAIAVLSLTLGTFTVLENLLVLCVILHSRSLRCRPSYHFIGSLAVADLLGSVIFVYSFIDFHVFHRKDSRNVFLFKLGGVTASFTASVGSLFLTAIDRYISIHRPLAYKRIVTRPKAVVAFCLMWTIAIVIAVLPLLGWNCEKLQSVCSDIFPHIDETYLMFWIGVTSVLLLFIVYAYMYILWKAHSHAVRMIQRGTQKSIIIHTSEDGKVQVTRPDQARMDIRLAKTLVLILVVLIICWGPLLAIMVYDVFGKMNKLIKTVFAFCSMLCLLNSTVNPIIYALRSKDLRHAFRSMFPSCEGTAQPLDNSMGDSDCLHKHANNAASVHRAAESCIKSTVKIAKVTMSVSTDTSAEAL

Regarding `CCc1c(C(=O)NCCc2ccc(N3CCCCC3)cc2)[nH]c2ccc(Cl)cc12` [Compound 1, Org27569], in test [1], the “Effect in catalepsy and antinociception” value is listed as “negative results”; the “Effect on hypothermic effects of CB1 receptor agonists CP55940 and anandamide” value is “attenuated the hypothermic effects”. The “Effect on Emax of agonist CP55,940” value in test [2] is given as “dose-dependently decreased the Emax”. Besides, the “Pharmacological selectivity against over forty GPCRs” value in test [3] is given as “high pharmacological selectivity”. In addition, in test [4], the inhibition – broadly, the relative decrease from the control value, in per cent – at 10 µM is -16.4 ± 1.8%. Moreover, the “Cue- and drug-induced reinstatement of cocaine- and methamphetamine-seeking behavior” value in test [5] is given as “dose-related attenuation”. In test [6], the “Anorectic effect, mechanism” value was “anorectic effect through non-CB1 specific mechanisms” and the “Effect on CB1 agonist-induced effects (antinociception, catalepsy, hypothermia)” value is given as “did not enhance or block”. As for `CCc1c(C(=O)NCCc2ccc(N(C)C)cc2)[nH]c2ccc(F)cc12` [Compound 3, Org27759, reference compound], in test [2], the “Effect on Emax of agonist CP55,940” value is “dose-dependently decreased the Emax”. Besides, the inhibition at 10 µM in test [4] is -20.4 ± 2.4%. `CCc1c(C(=O)NCCc2ccc(N(C)C)cc2)[nH]c2ccc(Cl)cc12` [Compound 16, 5-Chloro-N-{2-[4-(dimethylamino)phenyl]ethyl}-3-ethyl-1H-indole-2-carboxamide]: the inhibition at 10 µM in test [4] was -12.7 ± 2.8%. Regarding `CCc1c(C(=O)NCCc2ccc(N(CC)CC)cc2)[nH]c2ccc(Cl)cc12` [Compound 17, 5-Chloro-N-{2-[4-(diethylamino)phenyl]ethyl}-3-ethyl-1H-indole-2-carboxamide], the “fold more potent than compound 1 (CB1 IC50)” value in test [7] worked out at 2 fold.

In the case of `CCCN(CCC)c1ccc(CCNC(=O)c2[nH]c3ccc(Cl)cc3c2CC)cc1` [Compound 18, 5-Chloro-N-{2-[4-(dipropylamino)phenyl]ethyl}-3-ethyl-1H-indole-2-carboxamide], the inhibition at 10 µM in test [4] is -37.4 ± 6.8%. For the compound `CCCCCCNc1ccc(CCNC(=O)c2[nH]c3ccc(Cl)cc3c2CC)cc1` [Compound 19, 5-Chloro-N-{2-[4-(hexylamino)phenyl]ethyl}-3-ethyl-1H-indole-2-carboxamide], the inhibition at 10 µM in test [4] is -35 ± 4.6%. Same read-out and setting: in the case of `CCc1c(C(=O)NCCc2ccc(OC)cc2)[nH]c2ccc(Cl)cc12` [Compound 26, 5-Chloro-N-[2-(4-methoxyphenyl)ethyl]-3-ethyl-1H-indole-2-carboxamide] it was -11.2 ± 19.6%; in that of `CCc1c(C(=O)NCCc2ccc(C(C)(C)C)cc2)[nH]c2ccc(Cl)cc12` [Compound 27, 5-Chloro-N-[2-(4-tert-butylphenyl)ethyl]-3-ethyl-1H-indole-2-carboxamide], -18 ± 35.4%; in that of `CCc1c(C(=O)Nc2cccc(-c3cccc(N(C)C)n3)c2)[nH]c2ccc(Cl)cc12` [Compound 35, 5-Chloro-N-{3-[6-(dimethylamino)pyridin-2-yl]phenyl}-3-ethyl-1H-indole-2-carboxamide], -19.2 ± 11.5%.

On to `CCc1c(C(=O)N2CCN(c3ccccc3)CC2)[nH]c2ccc(Cl)cc12` [Compound 36, 5-Chloro-3-ethyl-2-(4-phenylpiperazine-1-carbonyl)-1H-indole], for which, in test [4], the inhibition at 10 µM was -28 ± 25.9%. As for `CCc1c(C(=O)N2CCN(c3ccc(Cl)cc3)CC2)[nH]c2ccc(Cl)cc12` [Compound 37, 5-Chloro-2-[4-(4-chlorophenyl)piperazine-1-carbonyl]-3-ethyl-1H-indole], the inhibition at 10 µM in test [4] was -31.1 ± 18.8%. On the same count and under the same terms, in the case of `CCc1c(C(=O)NCCc2ccc(N(CC)CC)cc2)[nH]c2ccc(F)cc12` [Compound 42, 5-Fluoro-N-{2-[4-(diethylamino)phenyl]ethyl}-3-ethyl-1H-indole-2-carboxamide] it was -25.7 ± 10.7%; in that of `CCN(CC)c1ccc(CCNC(=O)c2[nH]c3ccc(F)cc3c2C)cc1` [Compound 43, 5-Fluoro-N-{2-[4-(diethylamino)phenyl]ethyl}-3-methyl-1H-indole-2-carboxamide], -21.8 ± 6.5%; in that of `CCN(CC)c1ccc(CCNC(=O)c2cc3cc(F)ccc3[nH]2)cc1` [Compound 44, 5-Fluoro-N-{2-[4-(diethylamino)phenyl]ethyl}-1H-indole-2-carboxamide], -23.8 ± 5.2%.

Consider `CCN(CC)c1ccc(CCNC(=O)c2cc3cc(Cl)ccc3[nH]2)cc1` [Compound 45, 5-Chloro-N-{2-[4-(diethylamino)phenyl]ethyl}-1H-indole-2-carboxamide], for which, in test [2], the “Effect on Emax of agonist CP55,940” value is given as “dose-dependently decreased the Emax”. For the same compound, in test [7], the “fold more potent than compound 1 (CB1 IC50)” value was about 10 fold; the “fold more potent than compound 3 (CB1 IC50)” value is ~ 2.5 fold and 2.5 fold; the “fold more potent than compound 17 (CB1 IC50)” value is recorded as 6 fold. Turning to `CCc1c(C(=O)NCCc2ccc(N3CCCCC3)cc2)[nH]c2ccc(F)cc12` [Compound 46, 5-Fluoro-3-ethyl-N-{2-[4-(piperidin-1-yl)phenyl]ethyl}-1H-indole-2-carboxamide], the inhibition at 10 µM in test [4] is -33.1 ± 16.3%.
